MT1-MMP act inh: inhibitors of human MT1-MMP activation | P50281 | GFP/RFP ratio change, % at 20 µM | HT1080 RFP-PRO-GFP cells, GFP/RFP ratio fluorescence, overnight; percent of plate control window, DMSO zero | 360,000 compounds, 0.061% hits;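 active = GFP/RFP ratio change of at least 30% with cell ATP level not reduced by more than half and red fluorescence within 50% of control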
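Material – HT1080 RFP-PRO-GFP cells · Control set – DMSO wells and RFP-L50D-GFP cells · Incubation – overnight cell settling, then overnight compound exposure, 37 °C, 5% CO2 · Compound dosing – single-point 20 µM compound, 1% DMSO · Read-out – GFP/RFP fluorescence ratio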
SKN-1 block: blocks SKN-1 activity in C. elegans | C. elegans VP596 Pgst-4::GFP/RFP ratio, acrylamide-induced, 24 h | 360,000 compounds, 0.49% hits | AID 624304 | inhibition, % at 21.8 µM;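 active = interference check ratio from 0.5 to 1.5 plus GFP to RFP signal ratio inhibition reaching or exceeding a fixed threshold, cut at about 30% in these data, passing the limit was not always enough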
DAGLB inhibitor: diacylglycerol lipase beta (human) inhibition | Q8NCG7 | HEK293T DAGLB membrane lysate, EnzChek fluorogenic substrate | inhibition, % at 5.17 µM | 340,000 compounds, 0.059% hits; in the data active = inhibition above about 34%;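 also: 0% = enzyme with vehicle and 100% = wells lacking enzyme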
bovine MsrA act: activators of bovine methionine sulfoxide reductase A | purified bovine MsrA, absorbance read-out | activation, % at 10.6 µM | 360,000 compounds, 0.3% hits | AID 602163; in the data active = activation above about 7.5%;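 also: 0% = vehicle and 100% = reference activator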
MsrA inh: inhibits bovine methionine sulfoxide reductase A; purified bovine MsrA, absorbance read-out; AID 651718; inhibition, % at 15.5 µM; 360,000 compounds, 0.75% hits; in the data active = inhibition above about 4.5%;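 also: 0% = vehicle wells with enzyme and 100% = reference inhibitor wells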
MIN6 prolif: inducers of beta-cell replication in MIN6 cells | MIN6 cells proliferation, ATPlite luminescence, 48 h; cells starved in 0.2% serum; 100% = growth in 10% serum | proliferation, % at 10 µM | 330,000 compounds, 0.29% hits;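 active = compounds whose signal lies at least 3.5 SD above the mean of all wells on their plate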;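 also: 0% = DMSO-treated cells in low-serum medium and 100% = 10% serum control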
An asterisk follows results filed as active; . = no result given. Hits are enriched below; roughly 1.8% of the tested compounds scored in any of these assays.

SMILES	MT1-MMP act inh	SKN-1 block	DAGLB inhibitor	bovine MsrA act	MsrA inh	MIN6 prolif
OCCNCCCCSc1ccc(Cl)cc1	-3	-9	-1	-3	-1	-4
COc1ccc(C(=O)NN/C(=N/S(=O)(=O)c2ccc(C)cc2)c2ccccc2)cc1	0	37*	-8	-8	1	-5
CC1=C(C(=O)OCC2CCCO2)C(c2ccccc2OC(C)C)C2=C(CC(c3ccco3)CC2=O)N1 (stereo not drawn)	-3	40*	-12	-3	1	-4
CCOc1cc(CNc2ccc(O)cc2)ccc1OCc1ccc(Cl)cc1Cl	8	41*	-7	3	.	-5
CCN(CC)C(=O)c1ccc(-c2nnc(OC)c3ccccc23)cc1	-2	-14	0	-2	0	0
CC1(c2ccccc2)NC(=O)N(CC(=O)Nc2ccc(C(N)=O)cc2)C1=O (stereo not drawn)	-2	21	1	6	0	3
COc1ccc(CNCCC(c2ccc(OC)cc2)c2ccccc2OC)cc1 (stereo not drawn)	-4	38*	-2	-1	2	-4
Cc1noc(C)c1S(=O)(=O)N1CCCc2nc(-c3ccc(Br)cc3)ccc21	.	.	.	.	0	.
O=c1[nH]ncn2cccc12	-4	46*	0	-1	-1	-2
CC(NC(=O)COC(=O)c1ccc([N+](=O)[O-])s1)c1ccccc1 (stereo not drawn)	3	-10	-3	-4	0	-2
CCN(CC)S(=O)(=O)c1ccc(N=Nc2c(C)[nH]n(C(N)=S)c2=O)cc1	12	2	20	-12	4.5*	-2
CC(=O)N(/N=C1\Sc2ccccc2C1=O)c1ccccc1C	-23	40*	7	1	1	-2
C#CCOCCOCCOCCNc1nc(N2CCN(C(=O)[C@H](CCCN=C(N)N)n3cc(C(N)[C@@H](C)CC)nn3)CC2)nc(N2CCN(C(=O)[C@H](CCC(=O)O)n3cc([C@@H](N)CO)nn3)CC2)n1 (stereo partly drawn)	0	-12	-1	-6	2	2
COc1ccc(/C=C/C(=O)Nc2nc(C)cc(C)n2)cc1OC	0	14	-2	-6	4.9*	-2
O=C(c1ccco1)N(c1ccccn1)c1ccccn1	-1	-2	0	-1	0	0
CCN(CC)c1nc(N)c2c(N)nc3c(c2c1C#N)CC(c1ccccc1)O3 (stereo not drawn)	-7	16	-1	-1	6.3*	2
C=CCc1cc(C)ccc1OCCOCCn1ccnc1	3	2	-3	-5	0	0
CCOC(=O)CSc1nc2sc3c(c2c(=O)n1-c1ccc(C)cc1)CCN(C)C3	-3	-15	2	-9	4.6*	-3
CCN1CCN(c2nc3sc4c(c3c3ncnn23)CC(C)CC4)CC1 (stereo not drawn)	-4	65*	-6	-1	0	-2
Cc1ccc(Nc2n[nH]c(C)c2[N+](=O)[O-])cc1	2	11	2	-1	2	-1
CCN1CCN(c2c(S(=O)(=O)c3ccc(Cl)cc3)cnc3ccccc23)CC1	.	.	.	.	1	.
CCCCS/C(=C(/C#N)C(N)=O)c1cc2c([nH]1)CCCC2	-14	37*	-3	-3	0	-4
COc1ccc(CNC(=O)[C@H](C)NC(=O)C2CCN(C(=O)[C@@H](N)CCSC)CC2)cc1	-1	1	-3	0	0	2
COc1ccc(NC(=O)CN(C)C(=O)/C=C/c2cn(-c3ccccc3)nc2-c2ccc(F)cc2)cc1	-8	5	1	1	3	-7
O=C(c1cc(COc2ccc(F)cc2Cl)on1)N1CCCCCC1	1	38*	-2	-2	2	0
SMILES	MT1-MMP act inh	SKN-1 block	DAGLB inhibitor	bovine MsrA act	MsrA inh	MIN6 prolif
COc1ccc(-c2c(-c3ccccc3OC)sc3ccccc23)cc1F	.	.	.	.	0	.
CCN(CC)S(=O)(=O)c1cccc(-c2nnc(SCC(=O)c3cc(C)n(C4CC4)c3C)o2)c1	0	42*	2	-2	0	-4
CC(=O)c1cccc(-c2ccc3c(c2)C(C)(Cc2ccccc2F)C(=O)N3)c1 (stereo not drawn)	0	11	.	-4	0	.
C[C@H](CO)N1C[C@H](C)[C@@H](CN(C)C(=O)Nc2ccc(C(F)(F)F)cc2)OCc2cn(nn2)CCCC1=O	.	.	.	.	1	.
Cc1ccc(-c2cc(NC(=O)Cc3c(C)[nH]c4ccccc34)ccc2Nc2cccnc2)cc1	.	.	.	.	2	.
COC(=O)C1=C(C)N(Cc2cccc(C(F)(F)F)c2)C(=NCc2ccc(C(F)(F)F)cc2)NC1c1cccc(C(F)(F)F)c1 (stereo not drawn)	.	.	.	.	-2	.
O=C(/C=C\c1ccco1)Nc1nc(-c2ccc3ccccc3c2)cs1	-11	39*	-1	-13	3	-2

Screening results as filed in PubChem.
